This is an account of results in ChEMBL document CHEMBL4622957, “Green asymmetric synthesis of epoxypeptidomimetics and evaluation as human cathepsin K inhibitors” (Bioorg Med Chem, 2020).

Experiment [1] concerns the target T1, Cathepsin K (Homo sapiens, UniProt P43235).
T1 sequence (P43235 whole entry): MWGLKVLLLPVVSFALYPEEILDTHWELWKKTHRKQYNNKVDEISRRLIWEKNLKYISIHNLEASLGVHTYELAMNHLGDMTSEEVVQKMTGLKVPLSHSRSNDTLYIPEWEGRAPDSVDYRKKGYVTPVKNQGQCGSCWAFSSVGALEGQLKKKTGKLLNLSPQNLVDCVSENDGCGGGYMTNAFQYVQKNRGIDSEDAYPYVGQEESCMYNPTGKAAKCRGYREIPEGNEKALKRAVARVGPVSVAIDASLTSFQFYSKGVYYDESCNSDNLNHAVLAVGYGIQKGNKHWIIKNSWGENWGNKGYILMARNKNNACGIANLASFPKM
Nature of the experiment: Inhibition of recombinant human cathepsin K using Z-Phe-Arg-MCA as fluorogenic substrate preincubated for 5 mins followed by substrate addition and measured after 5 mins by fluorimetric analysis. The essentials:
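Recombinant human CatK, expressed in Pichia pastoris and active-site titrated with E-64, was used at 2 nM in 0.1 M sodium acetate pH 5.5 with 2.5 mM DTT and 2.5 mM EDTA at room temperature. Enzyme and inhibitor were preincubated 5 min, then 10 μM Z-Phe-Arg-MCA was added. Fluorescence (ex 380/em 460 nm) was read for 5 min. Triplicates; % inhibition from initial rates; IC50 from ≥7 inhibitor concentrations.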

In experiment [2] the target is T2, Procathepsin L (Homo sapiens, UniProt P07711). The experiment is described as follows: Inhibition of cathepsin L (unknown origin) at 25 uM using fluorogenic Z-FR-MCA as substrate preincubated for 5 mins followed by substrate addition by spectrofluorimetric assay relative to control.
Target sequence in this assay (P07711 114-333 limits assumed): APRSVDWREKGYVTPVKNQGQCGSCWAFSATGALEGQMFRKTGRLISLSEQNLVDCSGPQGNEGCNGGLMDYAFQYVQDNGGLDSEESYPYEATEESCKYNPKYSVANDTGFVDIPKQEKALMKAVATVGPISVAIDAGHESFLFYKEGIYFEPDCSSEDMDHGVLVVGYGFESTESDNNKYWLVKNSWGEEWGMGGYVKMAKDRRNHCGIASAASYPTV
The target of experiment [3] is T3, Cathepsin K (Homo sapiens) (UniProt P43235).
T3 sequence (whole entry): T1 sequence (P43235 whole entry)
The experiment is described as follows: Mixed type inhibition of recombinant human cathepsin K by Michaelis-Menten plot analysis.

Experiment [4] has as its target T1, Cathepsin K. The experiment is described as follows: Binding affinity to recombinant human cathepsin K.
For experiment [5], the target named is T2, Procathepsin L. Nature of the experiment: Inhibition of cathepsin L (unknown origin) using fluorogenic Z-FR-MCA as substrate preincubated for 5 mins followed by substrate addition by spectrofluorimetric assay.
Target sequence in this assay (P07711 whole entry): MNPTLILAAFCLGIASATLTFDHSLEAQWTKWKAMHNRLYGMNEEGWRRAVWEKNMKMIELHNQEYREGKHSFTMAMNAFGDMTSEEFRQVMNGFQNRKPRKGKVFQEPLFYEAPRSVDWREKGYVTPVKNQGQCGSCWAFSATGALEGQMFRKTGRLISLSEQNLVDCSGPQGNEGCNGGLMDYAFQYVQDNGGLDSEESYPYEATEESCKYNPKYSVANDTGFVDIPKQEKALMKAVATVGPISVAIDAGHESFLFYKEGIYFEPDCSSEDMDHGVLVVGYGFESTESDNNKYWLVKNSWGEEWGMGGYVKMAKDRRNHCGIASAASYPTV

Activity calls are given as the source filed them. The rule behind the calls is not given here.

The term IC50 denotes the concentration that inhibits the measured activity by half. Broadly, the inhibition is how much of the control response was suppressed. What is called Ki is a dissociation constant, usually derived from enzyme kinetics or from competition with a known ligand. Take `CCCCNC(=O)C([C@H]1O[C@@H]1c1ccccc1)N(C(=O)c1ccc(I)cc1)C(C)(C)C` (stereo partly drawn): at Cathepsin K [1], the concentration for half-maximal inhibition (IC50) was found to be 6.44 µM. On Procathepsin L [2], this compound yielded an inhibition of 30%. Besides, in experiment [3], the inhibition entry was “Active”. Also, the Ki at Cathepsin K [4] was 9.57 µM.
Turning to `CCCCNC(=O)C([C@H]1O[C@@H]1c1ccccc1)N(Cc1ccccc1)C(=O)c1ccccc1` (stereo partly drawn), the IC50 at Cathepsin K [1] was 18.5 µM. In addition, the inhibition on Procathepsin L [2] was determined as 0%.
With `CCCCNC(=O)C([C@H]1O[C@@H]1CC)N(Cc1ccccc1)C(=O)c1ccccc1` (stereo partly drawn), the inhibition against Procathepsin L [2] was 0%.
As for `CCCCCCC[C@H]1O[C@@H]1C(OC(=O)c1ccc(I)cc1)C(=O)NCCCC` (stereo partly drawn), the half-maximal inhibitory concentration (IC50) on Cathepsin K [1] is 3.35 µM. Moreover, the inhibition result in experiment [3] is “Active”. Further, at Cathepsin K [4], the inhibition constant Ki stood at 5.45 µM.
Turning to `CCCCCCC[C@H]1O[C@@H]1C(OC(=O)c1ccc(I)cc1)C(=O)NC1CCCCC1` (stereo partly drawn), on Procathepsin L [5], the IC50 stood at 5.36 µM.
Turning to `CCCCCCC[C@H]1O[C@@H]1C(OC(=O)C1CCCCC1)C(=O)NC(C)(C)C` (stereo partly drawn), at Cathepsin K [1], the concentration for half-maximal inhibition (IC50) came to 7.6 µM. In addition, the inhibition on Procathepsin L [2] came out at 0%.
As for `CCCCNC(=O)C([C@H]1O[C@@H]1c1ccccc1[N+](=O)[O-])N(Cc1ccccc1)C(=O)c1ccccc1` (stereo partly drawn), the half-inhibitory concentration (IC50) at Procathepsin L [5] is > 50 µM.
Regarding `CCCCNC(=O)C([C@H]1O[C@@H]1c1ccccc1Br)N(Cc1ccccc1)C(=O)c1ccccc1` (stereo partly drawn), the IC50 on Procathepsin L [5] was > 50 µM.
Take `CCCCCCC[C@H]1O[C@@H]1C(OC(=O)CCCCCBr)C(=O)NC(C)(C)C` (stereo partly drawn): the IC50 at Cathepsin K [1] worked out at 3.81 µM. Also, the inhibition against Procathepsin L [2] is 0%.
As to `CCCCCCC[C@H]1O[C@@H]1C(OC(=O)c1ccc(I)cc1)C(=O)NC(C)(C)C` (stereo partly drawn), the half-maximal inhibitory concentration (IC50) on Cathepsin K [1] is 2.21 µM.
